Measurements collected from several papers.
Target: Ephrin type-B receptor 6 (EPHB6, Homo sapiens, UniProt O15197)
Sequence (O15197 32-1021, as in one of the studies): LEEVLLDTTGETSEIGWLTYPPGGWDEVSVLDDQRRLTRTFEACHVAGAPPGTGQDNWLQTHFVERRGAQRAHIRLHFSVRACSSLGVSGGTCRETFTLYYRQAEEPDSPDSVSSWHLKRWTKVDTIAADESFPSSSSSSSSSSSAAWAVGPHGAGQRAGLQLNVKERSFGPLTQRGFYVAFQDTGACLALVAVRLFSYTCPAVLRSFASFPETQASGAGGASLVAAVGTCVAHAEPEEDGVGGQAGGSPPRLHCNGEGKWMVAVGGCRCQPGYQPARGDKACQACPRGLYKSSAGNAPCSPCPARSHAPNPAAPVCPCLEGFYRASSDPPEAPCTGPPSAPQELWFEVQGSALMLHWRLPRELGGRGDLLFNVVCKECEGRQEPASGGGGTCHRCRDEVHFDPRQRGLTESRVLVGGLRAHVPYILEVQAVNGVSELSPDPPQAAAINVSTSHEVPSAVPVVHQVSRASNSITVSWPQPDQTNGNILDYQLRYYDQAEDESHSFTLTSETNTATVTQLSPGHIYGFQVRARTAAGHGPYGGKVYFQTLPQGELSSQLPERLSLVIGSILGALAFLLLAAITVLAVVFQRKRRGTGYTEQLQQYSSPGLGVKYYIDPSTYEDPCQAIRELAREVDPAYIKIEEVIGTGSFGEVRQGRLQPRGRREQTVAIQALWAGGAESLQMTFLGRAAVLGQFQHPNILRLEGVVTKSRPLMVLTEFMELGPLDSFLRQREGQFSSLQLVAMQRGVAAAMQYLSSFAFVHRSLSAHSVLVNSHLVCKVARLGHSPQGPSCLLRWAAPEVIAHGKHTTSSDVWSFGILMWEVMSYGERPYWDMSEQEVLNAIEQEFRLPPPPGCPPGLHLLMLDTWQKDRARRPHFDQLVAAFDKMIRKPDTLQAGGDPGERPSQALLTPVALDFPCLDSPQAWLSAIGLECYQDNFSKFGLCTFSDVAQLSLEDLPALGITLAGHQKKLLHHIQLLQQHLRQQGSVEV

`C[C@H]1CCN(c2nccc(-c3cnn4ncccc34)n2)C1` has a remaining binding of 85% (binding; 1 µM).
`CCN1CCN(Cc2ccc(C(=O)Nc3ccc(C)c(Oc4ccc5c(c4)CC(=O)N5)c3)cc2C(F)(F)F)CC1` has a remaining binding of 91% (binding, competition with immobilised ligand; 1 µM).
The remaining binding of `CS(=O)(=O)N1CCCC(NC(=O)[C@H](CCC2CCCCC2)NC(=O)c2ccc(CNC(=O)c3cnc4ccccn34)cc2)C1` (stereo partly shown) is reported as 98% (cell-free assay, competition with immobilised ligand; 0.1 µM).
`COc1ncc2cc3ccccc3nc2c1C#N` has a remaining binding of 73% (cell-free assay, competition with immobilised ligand; 5 µM).
`CC(=O)N1CCC(c2ccc(C(=O)NC3=NCCN3)cc2C(F)(F)F)CC1` has a remaining binding of 100% (cell-free assay, competition with immobilised ligand; 1 µM).
With `O=C(NCCCN1CCOCC1)c1ccc(Nc2ncc(Cl)c(-c3ccc(Cl)s3)n2)cc1` the remaining binding was 13% (binding, competition with immobilised ligand; 1 µM).
`CNC(=O)[C@@H]1CC[C@@H](n2c(-c3ccc4cnccc4c3)nc3ccc(C(=O)NCc4cccc(C(N)=O)c4)cc32)C1` gave a remaining binding of 100% (binding, competition with immobilised ligand; 1 µM).
With `CN(c1nccc(-c2cnn3ncccc23)n1)C1CC1` the remaining binding was 100% (binding; 1 µM).
For `c1cncc(-c2cccc(Nc3nccc(NC4CCCCC4)n3)c2)c1`, the remaining binding was 1.6% (binding, competition with immobilised ligand; 10 µM).
`F[C@@H]1CCN(c2nccc(-c3cnn4ncccc34)n2)C1` has a remaining binding of 100% (binding; 1 µM).
The remaining binding of `C[C@@H]1CN(c2cc(-c3n[nH]c4ccc(OC5(C)CC5)cc34)ncn2)C[C@H](C)O1` is reported as 91% (cell-free assay, competition with immobilised ligand; 0.1 µM).
With `O=C(NCC1CCOCC1)c1n[nH]cc1NC(=O)c1c(F)cccc1F` the remaining binding was 91% (binding, competition with immobilised ligand; 1 µM).
For `O=C(c1ccc(Nc2nccc(-c3cc4ccccc4s3)n2)cc1)N1CCC(N2CCCC2)CC1`, the remaining binding was 2.5% (binding, competition with immobilised ligand; 1 µM).
`CN(CCCC(F)(F)F)c1nccc(-c2cnn3ncccc23)n1` has a remaining binding of 100% (binding; 1 µM).
With `C[C@@H](c1ccc(-n2cnc3c(N)ncnc32)cc1)N1CCc2nn(C)c(Cc3ccccc3)c2C1=O` the remaining binding was 51% (binding, competition with immobilised ligand; 0.1 µM).
The remaining binding of `Cc1cnn2ncc(-c3ccnc(N(C)C)n3)c2c1` is reported as 80% (binding; 1 µM).
With `Cc1nc(N2CC[C@@H](O)C2)ncc1-c1cc(C(F)(F)F)cc2[nH]ncc12` the remaining binding was 36% (binding, competition with immobilised ligand; 1 µM).
The remaining binding of `Nc1ncc2c(n1)-c1c([nH]c3ccc(C#CC4CC4)cc13)CCCC2` is reported as 84% (binding, competition with immobilised ligand; 1 µM).
With `C[C@@]1(Cc2ccc(C#N)cc2)C(=O)N(c2cc(Cl)cc(Cl)c2)c2ncc(C(=O)NC3(c4nc(C5CCC5)no4)CC3)n21` the remaining binding was 100% (cell-free assay, competition with immobilised ligand; 1 µM).
`O=C(c1ccc(Nc2ncc(Cl)c(-c3ccc(Cl)s3)n2)cc1)N1CCC(N2CCCC2)CC1` gave a remaining binding of 0% (binding, competition with immobilised ligand; 1 µM).
For `N[C@@H]1CCN(c2nccc(-c3cnn4ncccc34)n2)C1`, the remaining binding was 52% (binding; 1 µM).
With `CN(c1ccnc(CNc2nc(Nc3ccc4c(c3)CC(=O)N4)ncc2C(F)(F)F)n1)S(C)(=O)=O` the remaining binding was 54% (cell-free assay, competition with immobilised ligand; 1 µM).
